Assay results from ChEMBL document CHEMBL1138216, “Design and synthesis of novel derivatives of the muscarinic agonist tetra(ethylene glycol)(3-methoxy-1,2,5-thiadiazol-4-yl) [3-(1-methyl-1,2,5,6-tetrahydropyrid-3-yl)-1,2,5-thiadiazol-4-yl] ether (CDD-0304): effects of structural modifications on the binding and activity at muscarinic receptor …” (J Med Chem, 2006).
Changes are numbered by the printed parent chain. Active and inactive are the calls of the source. No cut-off for these calls is given here.

Tests used:
[1] = molecular target: T1, Muscarinic acetylcholine receptor M1 (Homo sapiens) (UniProt P11229); assay: Agonist activity at human M1 receptor expressed in A9 L cells assessed as stimulation of phosphoinositide hydrolysis relative to carbachol; format: functional, cell-based; settings: L929
T1 sequence (whole entry): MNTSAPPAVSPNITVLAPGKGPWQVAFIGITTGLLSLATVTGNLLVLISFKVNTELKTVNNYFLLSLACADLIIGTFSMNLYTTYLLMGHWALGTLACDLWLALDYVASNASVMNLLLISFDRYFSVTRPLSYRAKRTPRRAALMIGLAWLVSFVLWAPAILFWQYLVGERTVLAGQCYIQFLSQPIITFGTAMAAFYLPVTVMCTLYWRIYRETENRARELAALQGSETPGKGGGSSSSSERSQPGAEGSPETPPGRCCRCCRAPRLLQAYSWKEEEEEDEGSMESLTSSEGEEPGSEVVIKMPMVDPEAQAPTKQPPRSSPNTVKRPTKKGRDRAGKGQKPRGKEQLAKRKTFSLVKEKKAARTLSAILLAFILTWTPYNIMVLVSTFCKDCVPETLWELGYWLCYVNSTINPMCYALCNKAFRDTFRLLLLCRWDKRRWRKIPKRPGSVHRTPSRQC
Summary of the method: (§1)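 A9 L cells stably expressing the receptor, seeded 24 h, labelled overnight with 10 µCi/mL [3H]inositol in inositol-free DMEM; ligands in HBSS with 10 mM LiCl, 20 mM HEPES, 37 °C, 1 h; formic acid extraction, inositol phosphates counted by SPA beads.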

[2] = molecular target: Muscarinic acetylcholine receptor M3 (Homo sapiens, UniProt P20309); assay: Agonist activity at human M3 receptor expressed in A9 L cells assessed as stimulation of phosphoinositide hydrolysis relative to carbachol; format: functional, cell-based; settings: L929; summary of the method: as §1
Sequence of Muscarinic acetylcholine receptor M3 (P20309 whole entry, looked up): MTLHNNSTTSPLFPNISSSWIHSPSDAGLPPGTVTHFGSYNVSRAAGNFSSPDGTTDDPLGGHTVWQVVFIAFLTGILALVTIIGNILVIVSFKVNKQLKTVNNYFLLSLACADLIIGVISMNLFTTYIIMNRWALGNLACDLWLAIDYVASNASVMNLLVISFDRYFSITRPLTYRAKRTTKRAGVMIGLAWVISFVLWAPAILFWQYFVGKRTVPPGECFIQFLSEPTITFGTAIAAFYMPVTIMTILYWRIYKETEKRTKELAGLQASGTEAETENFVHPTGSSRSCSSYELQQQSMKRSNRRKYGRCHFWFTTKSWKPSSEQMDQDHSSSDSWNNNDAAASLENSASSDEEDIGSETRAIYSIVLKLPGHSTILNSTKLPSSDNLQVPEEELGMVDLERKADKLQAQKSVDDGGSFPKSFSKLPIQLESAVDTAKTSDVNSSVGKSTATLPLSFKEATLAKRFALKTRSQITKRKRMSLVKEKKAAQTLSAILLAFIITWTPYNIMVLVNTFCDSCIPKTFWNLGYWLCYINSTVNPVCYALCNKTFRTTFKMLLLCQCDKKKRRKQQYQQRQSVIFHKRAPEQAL

[3] = molecular target: T2, Muscarinic acetylcholine receptor M5 (Homo sapiens) (UniProt P08912); assay: Agonist activity at human M5 receptor expressed in A9 L cells assessed as stimulation of phosphoinositide hydrolysis relative to carbachol; format: functional, cell-based; settings: L929; summary of the method: as §1
T2 sequence (whole entry): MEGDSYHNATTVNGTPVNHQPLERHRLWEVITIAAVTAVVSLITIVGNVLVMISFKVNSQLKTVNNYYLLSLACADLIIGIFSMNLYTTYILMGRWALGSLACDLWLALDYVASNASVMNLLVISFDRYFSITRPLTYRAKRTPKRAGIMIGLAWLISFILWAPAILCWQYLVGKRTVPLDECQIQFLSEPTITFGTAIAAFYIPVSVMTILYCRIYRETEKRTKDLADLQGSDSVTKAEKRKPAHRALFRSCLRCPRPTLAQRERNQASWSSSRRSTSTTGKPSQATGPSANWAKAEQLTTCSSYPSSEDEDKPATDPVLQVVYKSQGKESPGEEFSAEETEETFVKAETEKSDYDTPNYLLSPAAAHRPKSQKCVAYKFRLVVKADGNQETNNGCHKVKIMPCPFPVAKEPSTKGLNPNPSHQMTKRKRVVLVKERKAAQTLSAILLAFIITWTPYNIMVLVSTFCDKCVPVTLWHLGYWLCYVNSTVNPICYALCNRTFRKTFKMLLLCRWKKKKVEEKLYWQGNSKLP

[4] = system: T3, Muscarinic acetylcholine receptor M1 (Homo sapiens), P11229 [Q185E]; assay: Agonist activity at human M1 receptor Q185E mutant expressed in A9 L cells assessed as stimulation of phosphoinositide hydrolysis relative to carbachol; format: functional, cell-based; settings: L929; summary of the method: as §1
T3 sequence (whole entry): T1 sequence (whole entry) with Q185E

[5] = molecular target: T4, Muscarinic acetylcholine receptor M4 (Homo sapiens) (UniProt P08173); assay: Activity at human M4 receptor assessed as inhibition of forskolin-stimulated cAMP accumulation relative to carbachol; format: functional
T4 sequence (whole entry): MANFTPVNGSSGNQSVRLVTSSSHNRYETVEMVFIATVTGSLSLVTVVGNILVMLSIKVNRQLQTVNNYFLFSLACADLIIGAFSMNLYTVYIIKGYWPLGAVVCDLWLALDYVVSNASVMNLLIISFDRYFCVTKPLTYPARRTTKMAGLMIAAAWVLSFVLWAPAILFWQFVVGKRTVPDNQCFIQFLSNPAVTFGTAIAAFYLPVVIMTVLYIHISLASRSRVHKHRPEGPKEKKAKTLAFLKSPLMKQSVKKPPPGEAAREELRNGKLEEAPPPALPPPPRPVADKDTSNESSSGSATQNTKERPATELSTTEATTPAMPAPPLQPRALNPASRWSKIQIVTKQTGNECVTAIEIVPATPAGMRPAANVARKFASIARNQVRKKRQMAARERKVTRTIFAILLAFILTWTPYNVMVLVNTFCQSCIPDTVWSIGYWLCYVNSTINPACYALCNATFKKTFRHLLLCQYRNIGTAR

[6] = molecular target: T5, Muscarinic acetylcholine receptor M1/M5 chimeric protein (Homo sapiens) (UniProt P11229+P08912); assay: Agonist activity at human M1/M5(o2) chimeric receptor expressed in A9 L cells assessed as stimulation of phosphoinositide hydrolysis relative to carbachol; format: functional, cell-based; settings: L929; summary of the method: as §1
[7] = molecular target: T5, Muscarinic acetylcholine receptor M1/M5 chimeric protein (Homo sapiens); assay: Agonist activity at human M1/M5(o3) chimeric receptor expressed in A9 L cells assessed as stimulation of phosphoinositide hydrolysis relative to carbachol; format: functional, cell-based; settings: L929; summary of the method: as §1
[8] = molecular target: T5, Muscarinic acetylcholine receptor M1/M5 chimeric protein (Homo sapiens); assay: Agonist activity at human M1/M5(o2o3) chimeric receptor expressed in A9 L cells assessed as stimulation of phosphoinositide hydrolysis relative to carbachol; format: functional, cell-based; settings: L929; summary of the method: as §1

| Smax [2] [%] | Smax [3] [%] | SMILES | Smax [1] [%] | Smax [4] [%] | Imax [5] [%] | Smax [6] [%] | Smax [7] [%] | Smax [8] [%] | Activity [2] | Activity [3] |
| --- | --- | --- | --- | --- | --- | --- | --- | --- | --- | --- |
| 80 | 43 | CCCCCCOc1nsnc1C1=CCCN(C)C1 [XANOMELINE] | 71 | 86 | 77 | 75 | 21 | 20 |  |  |
|  |  | COc1nsnc1OCCOCCOCCOCCOc1nsnc1C1=CCCN(C)C1 | 47 | 14 | 40 | 20 | 9.7 | 5.3 | inactive | inactive |
